High-throughput results from PubChem.
An excerpt weighted towards active compounds, which were near 1.9% of everything screened.
IMP-1 inh = IMP-1 metallo-beta-lactamase inhibitors, primary screen, biochemical, epi-absorbance readout, Pseudomonas aeruginosa enzyme | purified IMP-1, nitrocefin hydrolysis, epi-absorbance fluorescence | inhibition, % at 5.6 µM | 0.45% of 290,000 active | AID 1556, 2009;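 active = inhibition above the mean plus 3 SD of all compounds in the same screening run, cut at about 4.5% in these data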;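 note: 0% = IMP-1 with DMSO and 100% = DMSO wells lacking enzyme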
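System: purified recombinant IMP-1 beta-lactamase. Medium: Zinc- and detergent-supplemented HEPES buffer, pH 7.1. Compound: one 5.6 µM dose […]. Schedule: 15 min preincubation plus 25 min reaction at 25 °C. Technique: Epi-absorbance fluorescence, 480 nm excitation, 530 nm emission.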
core dimer inh = inhibitors of HCV core protein dimerization, primary screen, biochemical, TR-FRET, high-throughput; 0.33% of 300,000 active; AID 1899, 2009; inhibition, % at 5 µM; TR-FRET GST/Flag-core106 dimerization, 1536-well;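 active = inhibition above the mean of all tested compounds plus 3 SD, set per screening campaign, cut at about 45% in these data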
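Material: GST/Flag-tagged HCV core106 proteins. Incubation: 4 h, 22.5 °C incubation. Read-out basis: inhibition (%) from 671 over 617 nm ratio. Measured by: TR-FRET, excitation 340 nm, emission 617 and 671 nm.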
VIM-2 inhibitor = VIM-2 metallo-beta-lactamase inhibitors, primary screen, biochemical, epi-absorbance readout, Pseudomonas aeruginosa enzyme; purified VIM-2, nitrocefin hydrolysis, epi-absorbance fluorescence; inhibition, % at 5.6 µM; 0.89% of 290,000 active; AID 1527, 2009;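 active = inhibition above the mean of all tested compounds plus 3 SD, cutoff set per screening run, cut at about 7.5% in these data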;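 note: red hydrolysis product quenches plate fluorescence so inhibitors raise well fluorescence; 0% = enzyme with DMSO and 100% = DMSO without enzyme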
NadD inh = inhibitors of S. aureus NadD, primary screen, biochemical, colorimetric, uHTS; purified NadD enzyme, colorimetric absorbance read-out; inhibition, % at 20 µM; 0.78% of 360,000 active; AID 602399, 2012; in the data active = inhibition above about 26%
NadD conf = inhibitors of S. aureus NadD, confirmation, biochemical, colorimetric, single concentration; purified S. aureus NadD, colorimetric enzyme assay; shares compounds with NadD inh; inhibition, % at 20 µM; 13% of 2,000 active; AID 624309, 2012; in the data active = inhibition mostly above about 42%, no sharp cut-off; inactive = mostly below about 42%
Numbers without * were called inactive; . = no result shown.

SMILES	IMP-1 inh	core dimer inh	VIM-2 inhibitor	NadD inh	NadD conf
Cc1cc(-c2csc(N)n2)c(C)n1CCC(C)C	-2.3	25.5	-0.2	34.1*	11.4
Cc1ccc([N+](=O)[O-])cc1NC(=O)Cc1ccc(F)cc1	-1.4	4.8	-2.5	-8.1	.
CC(C)C[C@@H](CN1CCCC1CN1C(=S)NC[C@@H]1Cc1ccc(O)cc1)N1C[C@H](Cc2ccc(O)cc2)N(CC2CCCCC2)C1=S (stereo partly drawn)	.	.	.	54.3*	29.6
Cc1c(Cl)ccc2c(C(=O)Nc3cc(C(C)(C)C)on3)cc(-c3ccccn3)nc12	-4.4	-40.3	-3.1	34.3*	11.4
c1coc(-c2nnc3sc(Cc4cccs4)nn23)c1	-3.5	24.4	1.8	1.9	.
CN1C(=CC=C2C=C(I)C(=O)C(I)=C2)C(C)(C)c2ccccc21	0.7	.	-0.8	12.9	.
CNC(=O)COC(=O)C1CCN(S(=O)(=O)c2ccc3c(c2)OCCO3)CC1	.	.	.	-1.7	.
Oc1ccc(C[C@H]2CN([C@@H](Cc3cccc(O)c3)CN3CCC[C@@H]3CN3C(=S)NC[C@@H]3Cc3ccccc3)C(=S)N2CC2CCCCC2)cc1	.	.	.	43.6*	32.8
COc1ccc(OC)c(Nc2cc(C)c3ccccc3n2)c1	-0.2	-22.6	0.3	-0.5	.
Oc1ccc(C[C@H]2CNC(=S)N2CC2CCCN2C[C@H](Cc2ccc(O)cc2)N2C[C@H](Cc3ccc(O)cc3)N(CC3CCCCC3)C2=S)cc1 (stereo partly drawn)	.	.	.	47.9*	47.2
O=C(N/N=C/c1ccc(Cl)c([N+](=O)[O-])c1)c1cc(-c2ccc3c4c(cccc24)CC3)n[nH]1	-3.5	13.1	-1.7	51.2*	0.9
CCn1c(SCC(=O)Nc2oc(-c3ccccc3)c(-c3ccccc3)c2C#N)nnc1-c1ccco1	-5.1	35.6	-2.8	28.8*	44.2
Oc1ccc(C[C@H]2CNC(=S)N2CC2CCCN2C[C@H](Cc2ccc(O)cc2)N2C[C@H](Cc3ccccc3)N(CCc3ccccc3)C2=S)cc1 (stereo partly drawn)	.	.	.	26.4	.
COc1ccc(-c2csc(Nc3ccc(S(N)(=O)=O)cc3)n2)cc1	-2.7	-6.3	-1.7	44.9*	47.3
Cc1cc([N+](=O)[O-])ccc1-c1ccc(/C=N/NC(=O)c2ccc(Br)o2)o1	-3.4	30.6	-1.7	30.8*	9.2
Cc1ccc(Cc2cnc(NC(=O)/C(C#N)=C/c3ccc(-c4ccccc4[N+](=O)[O-])o3)s2)cc1	-4.3	34.7	-3.0	29.1*	-1.0
O=C(COc1ccc(/C=N/NC(=O)c2ccncc2)cc1)Nc1ccc([N+](=O)[O-])cc1	-2.8	6.4	-0.2	3.9	.
CC(C)N(Cc1ccccc1)C(=O)COC(=O)c1cnc(Cl)c(Cl)c1	.	.	.	-4.5	.
Cc1cccc(NC(=O)c2nc[nH]c2C(=O)NCc2ccccc2)c1	.	.	.	1.4	.
CSCCC(NC(=O)COc1ccccc1)C(=O)NCc1cccs1 (stereo not drawn)	-1.1	3.7	-2.0	-1.9	.
O=C(N/N=C/c1ccc(-c2ccc(Cl)c(C(=O)O)c2)o1)c1cc2c(ccc3ccccc32)o1	1.0	22.0	0.8	39.1*	51.5*
CCCCNC(=O)C1=C(N)C(C(=O)Nc2ccc(C)c(S(=O)(=O)N3CCCCC3)c2)SC1=Nc1ccc(C)cc1C (stereo not drawn)	0.3	9.8	-0.8	40.3*	15.4
CC(C)(C)OC(=O)CC[C@@H](C(=O)NCCCCCCCCCCC(=O)N1CCN(C(=O)OC(C)(C)C)CC1)n1cc(CCCCCNC(=O)OC(C)(C)C)nn1	.	10.1	.	32.0*	-4.1
COc1ccc(/C=C(\C#N)C(=O)OCC(=O)Nc2ccc(-c3nc4ccc(C)cc4s3)cc2)cc1	-2.2	8.1	0.2	29.2*	5.7
CCCCNC(=O)c1ccc(Cc2cn(C)c3ccccc23)nc1	.	.	.	-1.9	.
SMILES	IMP-1 inh	core dimer inh	VIM-2 inhibitor	NadD inh	NadD conf
C=CCn1c(=NC(=O)c2ccc(S(=O)(=O)N3CCc4ccccc4C3)cc2)sc2cc(S(N)(=O)=O)ccc21	-3.0	26.5	-3.8	32.2*	-4.2
S=c1[nH]nc(CN2CCCC2)n1Cc1ccccc1	-2.7	-0.6	1.2	-4.8	.
O=C(NCc1ccco1)C1Cc2ccccc2CN1C(=O)c1ccco1 (stereo not drawn)	-1.6	16.2	-1.4	8.5	.
C/C=C\C=C\C(=O)Nc1cccc(C2=NOC3(C2)C[C@@H](C(N)=O)N(C(=O)C(c2ccccc2)c2ccccc2)C3)c1 (stereo partly drawn)	.	17.7	.	39.2*	54.8*
Cc1cccn2c(=O)c3cc(S(=O)(=O)c4ccccc4)c(=N)n(Cc4ccc(F)cc4)c3nc12	-2.8	6.2	-4.2	32.5*	13.4
Cc1ccc(Cc2c(-c3ccc(Cl)cc3)nc3cc(C)ccn23)cc1	.	.	.	2.8	.
Cc1[nH]n(C(N)=S)c(=O)c1N=Nc1cccc([N+](=O)[O-])c1C	-6.8	-20.8	-2.0	-3.5	.
CCOC(=O)c1c(-c2ccccc2)c2cc(OC)ccc2n1CCCN(C)C	1.6	-14.8	-0.6	-8.8	.
CCOC(=O)c1ccc2c(c1)nc(SC/C(O)=C(\C#N)c1nc3ccccc3[nH]1)n2CC	-2.6	35.9	-2.8	33.1*	14.9
N#Cc1c(NC(=O)CN2C(=O)c3ccccc3C2=O)oc(-c2ccccc2)c1-c1ccccc1	-6.2	18.0	-5.8	33.4*	15.1
CN1C(=O)/C(=C/c2ccc(OCc3ccccc3F)cc2)N(C)C1=S	-2.6	7.2	-0.3	1.7	.
C[C@H](NC(=O)C1CCN(S(=O)(=O)c2ccccc2)CC1)C(=O)NCc1ccc(Cl)cc1Cl	-4.1	-7.0	-3.5	-9.7	.
Cc1cc(/C=N/NC(=O)CC#N)c(C)n1-c1ccc([N+](=O)[O-])cc1	-2.7	4.8	-1.9	-2.9	.
O=C(NC1CC1)c1cc(OCC(F)(F)F)ccc1OCC(F)(F)F	-1.1	-5.5	-0.4	-1.7	.
CC1CCc2c(sc3nc(CN4CCOCC4)nc(N4CCc5ccccc5C4)c23)C1 (stereo not drawn)	-4.2	27.1	-1.5	36.8*	18.2
O=C(CCc1ccccc1)N=C1SC2CS(=O)(=O)CC2N1c1ccccc1 (stereo not drawn)	0.1	-2.4	0.5	-0.7	.
O=c1cc(-c2ccc(O)c(-c3c(O)cc(O)c4c(=O)cc(-c5ccc(O)cc5)oc34)c2)oc2cc(O)cc(O)c12	-1.8	2.6	-3.0	77.3*	66.1*
